Measurements taken from ChEMBL document CHEMBL3392953, “Synthesis and biological evaluation of furanoallocolchicinoids” (J Med Chem, 2015).

Key:
ASPC1 [1] = test: Cytotoxicity against human AsPC1 cells after 72 hrs by MTT assay; format: functional, cell-based; conditions: ASPC1, 72 h
Outline: (§1)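 Cells seeded at 3x10^5 cells/mL 24 h before assay (HEK293, AsPC-1 in DMEM; Jurkat, W1308 in RPMI-1640; 10% FCS, 2-ME). Tenfold dilutions from […] to 1 nM added; untreated cells as controls. 72 h incubation, MTT 250 µg/ml added for last 6 h, formazan dissolved in DMSO, OD read. IC50 from titration curves; inhibition index = 1 − OD(treated)/OD(control).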

HEK293 [2] = test: Cytotoxicity against HEK293 cells after 72 hrs by MTT assay; format: functional, cell-based; conditions: Homo sapiens, HEK293, 72 h; outline: as §1
Jurkat [3] = test: Cytotoxicity against human Jurkat cells after 72 hrs by MTT assay; format: functional, cell-based; outline: as §1
[4] = Cytotoxicity against mouse W1308 cells after 72 hrs by MTT assay; format: functional, cell-based; conditions: W1308, 72 h; outline: as §1
[5] = Induction of apoptosis in mouse W1308 cells assessed as pre-apoptotic cells level at 200 nM after 48 hrs by 3,3'-dihexyloxacarbocyanine iodide and propidium iodide staining based flow cytometry (reference value: 17%); format: functional
[6] = Induction of apoptosis in mouse W1308 cells assessed as apoptotic cells level at 200 nM after 48 hrs by 3,3'-dihexyloxacarbocyanine iodide and propidium iodide staining based flow cytometry (reference value: 11%); format: functional
ASPC1 [7] = test: Growth inhibition of human AsPC1 cells at 100 uM after 72 hrs by MTT assay; format: functional; conditions: ASPC1, 72 h, read-out: GI
HEK293 [8] = test: Growth inhibition of HEK293 cells at 100 uM after 72 hrs by MTT assay; format: functional; conditions: Homo sapiens, HEK293, 72 h; read-out: GI
Jurkat [9] = test: Growth inhibition of human Jurkat cells at 100 uM after 72 hrs by MTT assay; format: functional; conditions: read-out: GI
[10] = Growth inhibition of mouse W1308 cells at 100 uM after 72 hrs by MTT assay; format: functional; conditions: W1308, 72 h, read-out: GI

SMILES	IC50 (ASPC1 [1]) [µM]	IC50 (HEK293 [2]) [µM]	IC50 (Jurkat [3]) [µM]	IC50 [4] [µM]	Activity [5] [%]	Activity [6] [%]	inhibition of growth at 100 µM (ASPC1 [7]) [%]	inhibition of growth at 100 µM (HEK293 [8]) [%]	inhibition of growth at 100 µM (Jurkat [9]) [%]	inhibition of growth at 100 µM [10] [%]
COc1cc2c(c(OC)c1OC)-c1ccc3c(ccn3C)c1C(=O)CC2	< 0.02	< 0.02	< 0.02	< 0.02	20	29				
COc1cc2c(c(OC)c1OC)-c1cc3cc(COC(C)=O)oc3cc1[C@@H](NC(C)=O)CC2	2	1	1	1			50	50	50	50
COc1cc2c(c(OC)c1OC)-c1cc3cc(-c4ccccn4)oc3cc1[C@@H](NC(C)=O)CC2	20	20	20	10						
COC(=O)CCCCCCCCc1cc2cc3c(cc2o1)[C@@H](NC(C)=O)CCc1cc(OC)c(OC)c(OC)c1-3	> 100	> 100	> 100	> 100						
COc1cc2c(c(OC)c1OC)-c1cc3ccn(C)c3cc1C(=O)CC2	0.8	< 0.2	< 0.1	< 0.2						
COc1cc2c(c(OC)c1OC)-c1cc3cc(C4(O)CCCC4)oc3cc1[C@@H](NC(C)=O)CC2	20	4	4	8			50	50	50	50
COc1cc2c(c(OC)c1OC)-c1cc3cc(-c4ccccc4)oc3cc1[C@@H](NC(C)=O)CC2	20	4	4	8						
